The array DNA melting data of Ke et al. (doi:10.1101/2024.01.08.574731)

Assays:
[1] = folding enthalpy; higher = less favourable; fluorescence melt of hairpins on a sequencing array, two-state fit; details: sodium 0.088 M
Outline: (§1)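 Hairpins were imaged by Cy3 fluorescence on a sequenced MiSeq flow cell with annealed Cy3 and quencher oligos, in 50 mM Na-HEPES pH 8.0, 25 mM NaCl, in 2.5 °C steps up to 60 °C. Bootstrapped two-state fits of normalised signals gave melting temperature and folding enthalpy. Four replicates were combined by inverse variance, and fitted temperatures were raised by 9.35 °C to match UV melts.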

[2] = melting temperature; fluorescence melt of hairpins on a sequencing array, two-state fit, raised by 9.35 °C to match UV melts; details: sodium 0.088 M
Outline: as §1

Row | Sequence | folding enthalpy [1] [kcal/mol] | Tm [2] [°C]
1 | GGCGGGGGAAACCCTGCC (((.(((....))).))) | -27 | 65.2
2 | GATCAGGACACTGATC ((((((....)))))) | -45.4 | 56.7
3 | GCGTCCGAAAGGAGGCGC ((((((....)))..))) | -36.3 | 67.5
4 | GATCGCCGTAGCGATC ((((((....)))))) | -45 | 69.2
5 | GCGGAGCGAAAGCTTCGC (((.(((....))).))) | -31.2 | 68.6
6 | GATTGGAAACAATC (((((....))))) | -23.6 | 40.5
7 | GCCGGCGAAAGCCTCGGC ((((((....)))..))) | -19.9 | 53.3
8 | GGGCTTGGAAACAGGCTC (.((.((....)).)).) | -24.4 | 38.3
9 | GATCCACATCTGGATC ((((((....)))))) | -29.1 | 49.2
10 | GGGAATGGAAACGTTTCC ((.((.(....).)).)) | -15.3 | 34.3
11 | GCGGTTCCGAAAGGACGC (((..(((....)))))) | -25 | 51.7
12 | GATCTATCAGTAGATC ((((((....)))))) | -32.5 | 40.4
13 | GATCTATTGTTAGATC ((((((....)))))) | -35.9 | 42.5
14 | GACCAACGAAAGTTTGTC (((.(((....))).))) | -26.9 | 41.7
15 | GATCGTGACCACGATC ((((((....)))))) | -38.7 | 61.3
16 | GTGTGGGGAAACCCACAC (((((((....))))))) | -32.3 | 69
17 | GCTTTGCGAAAGCCCAGC (((..((....))..))) | -14.1 | 31.5
18 | GATCTCTAGCGAGATC ((((((....)))))) | -23.1 | 49.9
19 | GATCACGAGTGTGATC ((((((....)))))) | -37.7 | 56.3
20 | GTGTACGGAAACGTGTAC ((..(((....)))..)) | -20.4 | 35.2
21 | GAGCGCCGAAAGGCTCTC (((.(((....))).))) | -21.4 | 50.7
22 | GGGTTCTCGAAAGAGCCC (((..(((....)))))) | -26.5 | 48.1
23 | GTAGGTGGAAACATCTGC (.((.((....)).)).) | -18.4 | 30

Row | Sequence | folding enthalpy [1] [kcal/mol] | Tm [2] [°C]
24 | GGGATTCGAAAGAAGCCC (((.(((....))).))) | -34.7 | 63.5
25 | GCCCGCGAAAGCGCTGGC ((((((....)))..))) | -16.5 | 58.5
26 | GGGTTCGAAAGAACCCCC ((((((....)))..))) | -9.24 | 68.2
27 | GGTAACGAAAGTTGGACC ((((((....)))..))) | -15.5 | 26.8
28 | GCCGGGCGAAAGCCCTGC ((.((((....)))).)) | -14.9 | 57.2
29 | GTCGGTGGAAACGCCGAC (((((.(....).))))) | -50 | 63.2
30 | GCACTGCGAAAGCTGAGC ((.(.((....)).).)) | -20.5 | 49.2
31 | GTGGGGTCGAAAGACCAC (((..(((....)))))) | -19.2 | 63.1
32 | GATCCGGATTCGGATC ((((((....)))))) | -35.7 | 59.1
33 | GATCCTCATGAGGATC ((((((....)))))) | -41.1 | 58.4
34 | GCCGGCTCGAAAGAGGGC (((..(((....)))))) | -19.2 | 46.9
35 | GCAACCGAAAGGTGCTGC ((((((....)))..))) | -23.5 | 57.1
36 | GCCCAAGGAAACTTGGAC (.(((((....))))).) | -19.6 | 38
37 | GGCGAAGGAAACTTTGCC (((.(((....))).))) | -35.8 | 53.2
38 | GATCACAAGCGTGATC ((((((....)))))) | -37.6 | 56.6
39 | GTGTCACGAAAGTGCAC (((.(((....)))))) | -26 | 53.5
40 | GTAGGCGAAAGCCACTAC ((((((....)))..))) | -11.9 | 47.3
41 | GATCCGGGGCGGATC ((((((...)))))) | -37.2 | 56
42 | GCTCGCCGAAAGGCAGC (((.(((....)))))) | -19.9 | 62.6
43 | GCAGATGGAAACATCTGC (((((((....))))))) | -37.5 | 67.1
44 | GATCGTGTAACGATC ((((((...)))))) | -48.1 | 63.5
45 | GGATTAGGAAACTAACCC ((.((((....)))).)) | -17.3 | 30.1
46 | CGGCGTCGGAAACGACCG (((..(((....)))))) | -13.8 | 47.4

Row | Sequence | folding enthalpy [1] [kcal/mol] | Tm [2] [°C]
47 | GGCCTAGAAATAGGCC ((((((....)))))) | -34.9 | 62.8
48 | GATCATCTCCATGATC ((((((....)))))) | -32.9 | 46.8
49 | GGCAACGGAAACGCTGCC ((((.((....)).)))) | -41.8 | 53.6
50 | GACGCTGGAAACAGCACC (..((((....))))..) | -11.1 | 30
51 | GTCAAGAAATTGAC (((((....))))) | -21.6 | 40.8
52 | GCTATACGAAAGTAGAGC (((.(((....))).))) | -38.3 | 53.4
53 | GATCCGAACACGGATC ((((((....)))))) | -36.6 | 57.2
54 | GAACGCGAAAGCGGTTC ((((((....))).))) | -14.3 | 57.3
55 | GGGTACGGAAACATACCC (((((.(....).))))) | -33.1 | 40.2
56 | GTCTGCGAAAGCATGGAC ((((((....)))..))) | -15.7 | 40.7
57 | GATCCCTGCCGGGATC ((((((....)))))) | -42.8 | 60
58 | GCGAAAGATCGC ((((....)))) | -12.4 | 39.9
59 | GGGAATGGAAACATTCTC (.(((((....))))).) | -24.2 | 44.9
60 | GCTCCCGCGAAAGCGAGC (((..(((....)))))) | -10.7 | 37.5
61 | GATCGACCGCTCGATC ((((((....)))))) | -45.2 | 51.7
62 | GCCAGCGAAAGCTCTGGC ((((((....)))..))) | -24.5 | 50.6
63 | GATCATAACATGATC ((((((...)))))) | -37 | 50.3
64 | GACATTGGAAACAATGCC (.(((((....))))).) | -21.5 | 38.1
65 | GATCGTAAACACGATC ((((((....)))))) | -36.9 | 52
66 | GTCATCGAAAGATACGAC ((((((....)))..))) | -20.9 | 35
67 | CGAAACGGAAACGTTCG (((.(((....)))))) | -25.9 | 45
68 | GATCTCGCCGAGATC ((((((...)))))) | -37 | 55.2
69 | GCGTTGGGAAACCAATGC ((.((((....)))).)) | -43.2 | 54.3
